In PubChem BioAssay:
Calls of active or inactive are those of the source.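 Rule for the calls, unless noted: active = inhibition above 20% together with a positive visual image hit; inconclusive = visual image hit but inhibition not above 20%; inactive = no visual image hit.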

Legend:
[1] = inhibitors of TNFa-induced NFkB p65 translocation, primary screen, imaging, HUVEC, MLSMR starter and 10KST1 sets (AID 438); settings: HUVEC TNFa-induced p65 nuclear translocation; cell count: measured here: nuclei count (cytotoxicity indicator), at 2.08 µM; inhibition: at 2 µM, stronger effect = higher value, 0% TNFa-plus-vehicle, 100% no-TNFa wells;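 note: compound added about 3h40 before a 20 min TNFalpha stimulation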;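 for inhibition: signal is the nuclear over cytoplasmic p65 intensity ratio per well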
[2] = inhibitors of mutant huntingtin aggregation, primary screen, imaging, exon1htt(103Q)mCFP cells, high-content imaging (AID 483;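 active = visual image review flags a hit and inhibition of aggregation exceeds 20%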;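 note: compound exposure lasted 3 days before fixation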;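 for nuclei count: percent of the per-plate median nuclei count of sample wells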); settings: exon1htt(103Q)mCFP cell line, aggregate imaging, at 2 µM; inhibition of aggregation: stronger effect = higher value; nuclei count: measured here: cell count, toxicity
[3] = inhibitors of E-selectin induction by TNFa, primary screen, imaging, HUVEC, immunofluorescence, MLSMR starter and 10KST1 sets (AID 487;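 active = visually confirmed hit in the image check and inhibition above 20%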;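 for inhibition: signal is fraction of cell area covered by stained E-selectin grains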;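 for nuclei count: 100% = median nuclei count of all wells on the same plate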); settings: HUVEC TNFalpha-induced E-selectin immunofluorescence imaging, at 2 µM; inhibition: stronger effect = higher value; nuclei count: measured here: cell number, toxicity
[4] = molecular target: Voltage-gated potassium channel subunit beta-2 (Rattus norvegicus) (UniProt P62483); experiment: KvBeta enzyme negative modulators, primary screen, biochemical, NADPH fluorescence (AID 622;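 active = fluorescence slope higher than the sample average by over 3 SD, cut at about -0.22 in these data, passing the limit was not always enough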;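 note: slope of raw intensity against log time taken from 70 to 1610 s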); settings: recombinant KvBeta, 4-cyanobenzaldehyde reduction, at 10 µM, stronger effect = higher value
[5] = molecular target: Voltage-gated potassium channel subunit beta-2 (Rattus norvegicus) (UniProt P62483); experiment: KvBeta positive modulators, primary screen, biochemical, NADPH fluorescence (AID 623;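 active = NADPH fluorescence slope more negative than the mean of all samples by about 3 SD, 99.7% confidence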;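 note: fluorescence intensity change per second fitted from 20 to 320 s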); settings: Recombinant KvBeta, NADPH fluorescence decrease slope, 10 min; at 10 µM; stronger effect = lower value
[6] = molecular target: Muscarinic acetylcholine receptor M4 (Homo sapiens) (UniProt P08173); experiment: compounds altering M4/GIRK thallium flux, either direction, primary screen, M4 allosteric agonist project, cell-based, HEK293 M4/GIRK, BTC-AM (AID 625;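 active = fluorescence slope after compound addition differing from the mean of all tested samples at 99.7% confidence, mostly higher but some lower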;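 note: thallium influx through GIRK channels coupled to M4 in HEK293 cells with BTC-AM dye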); settings: at 10 µM, actives lie on both sides
How it was run: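 Material: HEK293 cells with M4 receptor and GIRK channels; Times: cells overnight at 37 °C, BTC-AM loading 1 h, reads 2 min total; Technique: kinetic BTC-AM fluorescence sampled at 1 Hz, 10 s pre-addition baseline; Read-out basis: slope over 15–24 s of trace normalized to starting intensity; Controls: carbachol positive, DMSO negative.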

[7] = inhibitors of Sendai virus-induced IRF3 signaling, primary screen, TLR/RLR signaling modifier project, cell-based, Sendai virus stimulus, luciferase, 10K MLSCN set (AID 602276;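 active = inhibition at or above 50% at 10 µM; inactive = inhibition below 50%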;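 note: firefly luciferase from ISG56 promoter only with Renilla not read in this screen; 0% = Sendai virus plus DMSO and 100% = medium plus DMSO without virus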); settings: HEK293 RL24 IRF3 luciferase reporter, at 10 µM, stronger effect = higher value
[8] = inhibitors of poly I:C-induced TLR3 signaling, primary screen, cell-based, poly I:C stimulus, luciferase, 10K MLSCN set (AID 602277;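 active = inhibition of the reporter signal at or above 50%; inactive = inhibition below 50%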); settings: HEK293-TLR3 RL24 IRF3 luciferase reporter, at 10 µM, stronger effect = higher value

Muscarinic acetylcholine receptor M4 (Homo sapiens), sequence (P08173 whole entry, looked up): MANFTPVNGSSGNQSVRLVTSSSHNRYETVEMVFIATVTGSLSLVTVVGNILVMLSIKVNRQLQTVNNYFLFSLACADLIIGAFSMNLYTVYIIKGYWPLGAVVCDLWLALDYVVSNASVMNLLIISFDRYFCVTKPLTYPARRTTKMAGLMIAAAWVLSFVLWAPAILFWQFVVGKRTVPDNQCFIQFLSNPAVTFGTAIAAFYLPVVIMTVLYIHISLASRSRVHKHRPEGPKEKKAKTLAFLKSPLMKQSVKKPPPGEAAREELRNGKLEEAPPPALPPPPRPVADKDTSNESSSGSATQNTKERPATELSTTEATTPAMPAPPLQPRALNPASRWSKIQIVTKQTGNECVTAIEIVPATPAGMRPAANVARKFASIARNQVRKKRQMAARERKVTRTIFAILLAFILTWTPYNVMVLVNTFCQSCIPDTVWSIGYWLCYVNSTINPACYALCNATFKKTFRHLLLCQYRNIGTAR
Voltage-gated potassium channel subunit beta-2 (Rattus norvegicus), sequence (P62483 whole entry, looked up): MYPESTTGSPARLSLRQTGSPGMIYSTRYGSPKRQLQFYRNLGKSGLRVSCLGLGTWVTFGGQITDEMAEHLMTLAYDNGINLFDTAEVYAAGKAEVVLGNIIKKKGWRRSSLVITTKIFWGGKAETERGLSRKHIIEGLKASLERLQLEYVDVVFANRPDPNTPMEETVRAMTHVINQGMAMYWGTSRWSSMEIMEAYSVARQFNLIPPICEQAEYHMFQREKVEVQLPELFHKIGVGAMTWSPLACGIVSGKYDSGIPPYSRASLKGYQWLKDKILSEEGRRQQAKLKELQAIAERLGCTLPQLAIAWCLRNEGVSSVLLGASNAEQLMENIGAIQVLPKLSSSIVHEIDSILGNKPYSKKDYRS

| SMILES | cell count [1] | inhibition [1] | inhibition of aggregation [2] | nuclei count [2] [%] | inhibition [3] | nuclei count [3] [%] | fluorescence slope [4] | NADPH fluorescence slope [5] | fluorescence slope [6] | inhibition [7] | inhibition [8] |
| --- | --- | --- | --- | --- | --- | --- | --- | --- | --- | --- | --- |
| Cc1ccccc1NC(=O)C1CCN(c2cnccn2)CC1 | 304 | 2.2% (inactive) | -10.2% (inactive) | 86.3 | -42.9% (inactive) | 111 | -0.543 (inactive) | -1.5e-06 (inactive) | 0.00512 (inactive) | 5.1% (inactive) | 15.6% (inactive) |
| O=C(COc1ccc2c(c1)OCO2)NC12CC3CC(CC(C3)C1)C2 | 337 | -3.7% (inactive) | 1.3% (inactive) | 91.5 | -142% (inactive) | 99.1 | -0.411 (inactive) | -4.1e-05 (inactive) | 0.00898 (inactive) | -38.5% (inactive) | -35.6% (inactive) |
| CCCn1c(=O)c2ccccc2n2c(SCc3cc(=O)n4ccsc4n3)nnc12 | 556 | -10.8% (inactive) | -7% (inactive) | 90.4 | -8.3% (inactive) | 136 | -0.479 (inactive) | 1.9e-05 (inactive) | 0.00554 (inactive) | 1.22% (inactive) | 12% (inactive) |
| CCOC(=O)c1[nH]c(C)c(C(=O)Nc2cc(OC)ccc2OC)c1C | 671 | -5.9% (inactive) | -3.7% (inactive) | 2.5 | -153% (inactive) | 111 | -0.415 (inactive) | 4.7e-05 (inactive) | 0.00644 (inactive) | 30.4% (inactive) | 51.4% (active) |
| Cc1cc(-c2ccccc2)c2c3c(cn2n1)c(=O)n(C)c(=O)n3C | 386 | 2% (inactive) | -0.2% (inactive) | 116 | -14.4% (inactive) | 86.7 | -0.59 (inactive) | -1.7e-06 (inactive) | 0.00111 (inactive) | 17.8% (inactive) | 27.8% (inactive) |
| CC1CN(c2nc3ccccn3c(=O)c2/C=C(\C#N)S(=O)(=O)c2ccccc2)CC(C)O1 (centres undefined) | 570 | 8.1% (inactive) | 3.6% (inactive) | 98.6 | 56.6% (inactive) | 104 | -0.513 (inactive) | -0.000138 (inactive) | 0.00288 (inactive) | -1.56% (inactive) | -21.6% (inactive) |
| CC(=O)N1CCc2cc(S(=O)(=O)NC(CC(C)C)C(=O)N3CCn4c3nc3ccccc34)ccc21 (centres undefined) | 292 | 3.6% (inactive) | 8.8% (inactive) | 104 | 22.8% (inactive) | 63 | -0.329 (inactive) | 5e-05 (inactive) | 0.0063 (inactive) | 10.1% (inactive) | 9.41% (inactive) |
| COC(=O)Cn1cc(C(=O)c2cccs2)c2ccccc21 | 220 | -21.4% (inactive) | 8.5% (inactive) | 82.9 | 4.3% (inactive) | 70.5 | -0.554 (inactive) | -3.7e-05 (inactive) | 0.00685 (inactive) | 14.1% (inactive) | 20.4% (inactive) |
| Cc1ccc(OCC(=O)N2CCN(C(=O)CCC3CCCC3)CC2)cc1 | 319 | 0.5% (inactive) | -30.7% (inactive) | 84.9 | -1.5% (inactive) | 108 | -0.242 (inactive) | -1.9e-05 (inactive) | 0.00663 (inactive) | 12% (inactive) | 11.5% (inactive) |
| Cc1cc(NC(=O)CN2CCC(O)(c3cccc(F)c3)CC2)no1 | 584 | -53.1% (inactive) | 0.2% (inactive) | 103 | -107% (inactive) | 117 | -0.283 (inactive) | -1.6e-05 (inactive) | 0.00664 (inactive) | -0.229% (inactive) | 20.2% (inactive) |
| CCCC(C)C1C(C#N)=C(N)Oc2cc(C)oc(=O)c21 (centres undefined) | 396 | -15.6% (inactive) | -2.4% (inactive) | 68.3 | -185% (inactive) | 134 | -0.455 (inactive) | -9.5e-05 (inactive) | 0.00507 (inactive) | 18.1% (inactive) | 18.7% (inactive) |
| CC(=O)N1C(=O)c2cccc3cccc(c23)C(=O)N1C(C)=O | 776 | 4.6% (inactive) | -3.8% (inactive) | 93.6 | -62.5% (inactive) | 120 | -0.444 (inactive) | -2.9e-05 (inactive) | 0.00473 (inactive) | 18.6% (inactive) | 15.3% (inactive) |
| CCN(CC(=O)NC(=O)NCc1ccco1)Cc1nc2ccccc2c(=O)[nH]1 | 407 | -20.9% (inactive) | -36.6% (inactive) | 97.9 | 63.7% (active) | 68.4 | -0.561 (inactive) | -5.5e-05 (inactive) | 0.0066 (inactive) | 15.7% (inactive) | 15% (inactive) |
| CC1CCN(CCCNC(=O)c2cn(C)c3ccc(S(=O)(=O)N4CCCC4)cc3c2=O)CC1 | 515 | 1.8% (inactive) | 0% (inactive) | 93.4 | 18.8% (inactive) | 61.5 | -0.321 (inactive) | -5.9e-05 (inactive) | 0.00713 (inactive) | 3.75% (inactive) | 21.7% (inactive) |
